Assay outcomes deposited in PubChem BioAssay by Johns Hopkins Ion Channel Center.
An excerpt weighted towards active compounds, which were near 2.3% of everything screened.
TRPC6 activator – activates the mouse TRPC6 cation channel; Q61143; HEK293-TRPC6 membrane potential dye fluorescence; active compounds read high; B-score at 10 µM; hit rate 0.13% among 310,000;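 active means B-score of the integrated fluorescence ratio above library mean plus 3 SD, and starting fluorescence ratio within library mean plus 5 SD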;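 further: higher score means more depolarization so channel activation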
TRPC6 inhibitor – mouse TRPC6 channel inhibition; HEK293-TRPC6, membrane potential dye, ACh-evoked depolarization; active compounds read low; B-score at 10 µM; hit rate 1.1% among 310,000; AID 2553;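 active means B-score under library mean minus 3 SD, initial fluorescence not abnormally high, positive integrated signal ratio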;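 further: B-score derived from integrated fluorescence ratio over the kinetic read; more negative B-score means stronger inhibition of depolarization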
TRPC4 potent – TRPC4 (mouse) allosteric potentiation; Q9QUQ5; HEK293 TRPC4beta/mu-opioid, DAMGO EC20, Fluo-4 Ca2+ flux; active compounds read high; B-score at 10 µM; hit rate 0.42% among 310,000; AID 2227;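 active means B-score of calcium response area above 5 SD of library B-scores, with initial fluorescence ratio within 5 SD of library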;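 further: B-score of integrated fluorescence ratio over time as area under calcium response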
TRPC4 agonist – opens the mouse TRPC4 cation channel; hit rate 0.49% among 310,000; B-score at 10 µM; HEK293 TRPC4beta/mu-opioid, Fluo4 calcium fluorescence; active compounds read high; Q9QUQ5;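 active means B-score above 5 SD of library B-scores, and initial fluorescence ratio not above library mean plus 5 SD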;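 further: positive B-score marks a calcium rise read as TRPC4 activation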
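Assay system: HEK293 stable line with TRPC4beta plus mu-opioid receptor. Times: dye 45 min RT, read 110 s. Measured by: kinetic Fluo4 calcium fluorescence. Measure: B score of integrated ratio. Controls: assay buffer as low control, maximal DAMGO as high control.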
TRPC4 inh – TRPC4 (mouse) channel inhibition. B-score at 10 µM. Q9QUQ5. hit rate 0.39% among 300,000. HEK293 TRPC4beta/mu-opioid, DAMGO-evoked Fluo4 calcium flux; active compounds read low;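 active means B-score over 3 SD under the library average, no early fluorescence shift, positive overall ratio signal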
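Test system – stable TRPC4beta/mu-opioid receptor HEK293 cells · Probe or stimulus – DAMGO, a submaximal dose followed by a maximal one · Dosing – one concentration per compound · Signal – Fluo4 calcium fluorescence by kinetic imaging, 5 s 1 Hz baseline · Evaluation – per-well B score of integrated baseline-normalized Fluo4 ratio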
TRPC4 sel inh 2 – second check of whether TRPC6 inhibitors also affect mouse TRPC4. HEK293 TRPC4/MOR, membrane potential dye fluorescence; channel activated by saturating DAMGO dose. inhibition, % at 10 µM. shares compounds with TRPC6 inhibitor. hit rate 42% among 920. AID 2776;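 active means compounds whose fluorescence signal differed from control wells by over 3 SD, either direction, in both duplicate plates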
TRPC4 spec – mouse TRPC4 off-target activity of TRPC6 inhibitors; activity change, negative = inhibition, % at 10 µM; shares compounds with TRPC6 inhibitor; hit rate 61% among 920; HEK293 TRPC4/mu-opioid, membrane potential fluorescence;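 active means rise or fall in signal beyond 3 SD of buffer-only wells in both replicate plates, either sign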;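 further: integrated kinetic ratio of fluorescence range over baseline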
HEK293 MPD ctr 2-1 – second check of TRPC6 inhibitor effects in parental HEK293 cells; shares compounds with TRPC6 inhibitor; parental HEK293 membrane potential dye fluorescence; maximal acetylcholine challenge after compound addition; signal change vs control, % at 10 µM; hit rate 31% among 920; AID 2779;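 active means membrane potential signal moving either way by over 3 SD of the maximum-effect control, in both duplicate plates, meaning non-specific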
HEK293 MPD ctr-1 – parental HEK293 nonspecific activity of TRPC6 inhibitors. shares compounds with TRPC6 inhibitor. parental HEK293 membrane potential dye fluorescence. membrane potential signal change, % at 10 µM. hit rate 60% among 920;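 active means membrane potential signal shifting up or down by more than 3 SD of buffer-only wells, on both duplicate plates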
HEK293 MPD ctr-2 – parental HEK293 nonspecific activity of TRPC6 modulators; hit rate 51% among 2,400; membrane potential signal change, % at 10 µM; shares compounds with TRPC6 inhibitor; membrane potential dye fluorescence;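 active means membrane potential signal moves up or down beyond 5 SD from buffer-only wells, on both duplicate plates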
HEK293 MPD ctr 2-2 – second check of TRPC6 modulator effects in parental HEK293 cells; shares compounds with TRPC6 inhibitor; membrane potential dye fluorescence; after compound, maximal acetylcholine stimulation; inhibition, % at 10 µM; hit rate 14% among 2,400; AID 488926;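 active means membrane potential signal drops by more than 5 SD from the mean control signal, in both duplicate plates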;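 further: plate controls were acetylcholine ECmax control wells for no effect and buffer only wells for full effect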
TRPC4 ctr mod – mouse TRPC4 off-target activity of TRPC6 modulators | percent change from control (negative = decrease, positive = increase), % at 10 µM | HEK293 TRPC4/mu-opioid, membrane potential fluorescence | AID 488927 | hit rate 69% among 2,400 | shares compounds with TRPC6 inhibitor;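 active means membrane potential signal moved up or down beyond 5 SD of buffer control wells, in both duplicate plates, actives on both sides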;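 further: plate controls were assay buffer wells for no effect and DAMGO maximal-effect wells for full effect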
TRPC4/MOR inh 2 – second selectivity test of TRPC6 modulators against mouse TRPC4; shares compounds with TRPC6 inhibitor; HEK293 TRPC4/mu-opioid, membrane potential dye fluorescence; stimulated with maximal-effect DAMGO; inhibition, % at 10 µM; hit rate 55% among 2,400; AID 488928;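 active means drop in membrane potential signal beyond 5 SD of the control wells in both duplicate plates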;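 further: TRPC4 counter screen for TRPC6 hits run under conditions tuned for TRPC6 not TRPC4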
TRPC6 block conf – mouse TRPC6 inhibitor confirmation. hit rate 43% among 3,300. shares compounds with TRPC6 inhibitor. inhibition, % at 10 µM. AID 488960. HEK293-TRPC6, membrane potential dye, ACh-evoked depolarization;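 active means fluorescence ratio falls more than 5 SD below the full-stimulation control mean, in both duplicate runs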;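 further: integrated fluorescence ratio of peak minus minimum over baseline after agonist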
TRPC6 act confirm – mouse TRPC6 activator confirmation; activation, % at 10 µM; shares compounds with TRPC6 inhibitor; HEK293-TRPC6 membrane potential dye fluorescence, FDSS; hit rate 11% among 2,800;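 active means ratio signal rise beyond 5 SD above unstimulated control wells' mean, seen in both duplicate runs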;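 further: plate controls were buffer EC0 wells for no effect and acetylcholine ECmax response for full effect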
The depositor's hits bear a star; i = inactive; nt = not tested or not shown.

SMILES	TRPC6 activator	TRPC6 inhibitor	TRPC4 potent	TRPC4 agonist	TRPC4 inh	HEK293 MPD ctr-2	HEK293 MPD ctr 2-2	TRPC4 ctr mod	TRPC4/MOR inh 2	TRPC6 block conf	TRPC6 act confirm	others
CCN1CCN(c2ccc(S(=O)(=O)N3CCCCC3)cc2NC(=O)c2cccc(C)c2)CC1	i	i	i	i	i	nt	nt	nt	nt	nt	nt
COc1ccccc1OCC(=O)NCCS(=O)(=O)N1CCN(c2ccc(F)cc2)CC1	i	-5.4*	i	i	i	i	i	i	i	i	i
Cc1c(CCOC(=O)C2C3CC4CC(C3)CC2C4)sc[n+]1CC(=O)c1ccc(Br)cc1 (stereo not drawn)	i	i	i	i	i	nt	nt	nt	nt	nt	nt
COc1ccc(OC)c(NC(=O)CC2C(=O)NCCN2C(=O)Nc2cccc(Cl)c2)c1 (stereo not drawn)	i	-5.9*	i	i	i	i	i	-14%*	29%*	i	i
CCn1c2ccc(C)cc2c2nnc(SCCN3CCOCC3)nc21	i	i	i	i	i	nt	nt	nt	nt	nt	nt
CCN(CC)CCCNc1oc(-c2cccc(Cl)c2)nc1C#N	i	-6.1*	i	i	i	i	i	i	34%*	54%*	i
Cc1c(OCC(=O)N2C[C@H]3C[C@@H](C2)c2cccc(=O)n2C3)ccc2c3c(c(=O)oc12)CCCC3	i	-7*	i	i	i	nt	nt	nt	nt	77%*	nt	TRPC4 sel inh 2=i;TRPC4 spec=5.1%*;HEK293 MPD ctr 2-1=17%*;HEK293 MPD ctr-1=5.9%*
COc1ccc(C2C(C(=O)N3CCN(C)CC3)c3cc(OC)c(OC)cc3C(=O)N2C)cc1 (stereo not drawn)	i	i	i	i	i	nt	nt	nt	nt	nt	nt
Cc1[nH]c2ccccc2c1/C=N/Nc1ccc([N+](=O)[O-])cc1	11*	i	i	i	i	144%*	i	36%*	i	i	56%*
CCOC(=O)Nc1ccc2c(c1)N(C(=O)N1CCN(C)CC1)c1ccccc1S2	i	-5.3*	i	i	i	i	i	i	36%*	i	i
O=C(NC(=S)Nc1ccccc1Cl)c1cncc(Br)c1	i	i	i	i	i	nt	nt	nt	nt	nt	nt
O=C(CN1C(=O)c2ccc(Br)cc2C1=O)NCC1CCCO1 (stereo not drawn)	i	-8.9*	i	i	i	i	i	i	i	82%*	nt
CCOc1ccc(NC(=S)c2ccc3ccccc3n2)cc1	i	i	i	i	i	nt	nt	nt	nt	nt	nt
Cc1ccc(-c2nc3c(Cl)cc(Cl)cc3c(=O)n2O)cc1	i	i	i	112*	i	nt	nt	nt	nt	nt	nt
COc1cccc2sc(N(CCN(C)C)C(=O)c3ccc4c(c3)CCCC4)nc12	i	-6.4*	i	i	i	-111%*	98%*	-34%*	94%*	86%*	i
COc1cc(OC)c2c(C)cc(=O)oc2c1C(CCN1CCOCC1)c1ccc(N(C)C)cc1 (stereo not drawn)	i	-5.3*	i	i	i	-141%*	i	-28%*	52%*	42%*	i
COc1cccc(C(=O)Nc2cc([N+](=O)[O-])ccc2N2CCN(C)CC2)c1	i	-11*	i	i	i	-372%*	i	-61%*	56%*	50%*	i
CC1CCCC(C)N1CC(O)COCc1ccccc1F (stereo not drawn)	i	i	i	i	i	nt	nt	nt	nt	nt	nt
COc1cccc(CNC(=O)C(CC(C)C)NC(=O)c2ccccc2C)c1 (stereo not drawn)	i	i	i	i	i	nt	nt	nt	nt	nt	nt
COc1cccc(CNC2CCCCCCC2)c1OC	i	-7.2*	i	i	i	nt	nt	nt	nt	62%*	nt	TRPC4 sel inh 2=75%*;TRPC4 spec=23%*;HEK293 MPD ctr 2-1=39%*;HEK293 MPD ctr-1=9.3%*
COc1ccc(C(CNC(=O)c2ccc(Cl)c(NC(=O)c3cccs3)c2)N2CCCC2)cc1 (stereo not drawn)	i	-6*	i	i	i	106%*	i	i	64%*	42%*	nt
Cc1ccc(Cl)cc1NC(=O)CC(O)(C(F)(F)F)C(F)(F)F	i	-8.1*	i	i	i	nt	nt	nt	nt	110%*	nt	TRPC4 sel inh 2=58%*;TRPC4 spec=41%*;HEK293 MPD ctr 2-1=-77%*;HEK293 MPD ctr-1=28%*
Clc1ccc(OCCN2CCOCC2)cc1Cl	i	i	i	i	i	nt	nt	nt	nt	nt	nt
N=c1c(C(=O)NC2CCCC2)cc2c(=O)n3ccccc3nc2n1C1CCCCC1	i	-6.5*	i	i	i	-188%*	i	-30%*	50%*	44%*	i
Cc1ccc(-c2c[n+](Cc3ccc(Cl)cc3)c3n2CCC3)cc1	i	i	i	i	i	nt	nt	nt	nt	nt	nt
CN(C)CCOC1c2ccccc2CCc2ccc3ccccc3c21 (stereo not drawn)	i	i	i	i	i	nt	nt	nt	nt	nt	nt
Cc1cc(NCCO)c2ccccc2n1	i	i	i	i	i	nt	nt	nt	nt	nt	nt
COC(=O)c1ccc(CN2CCN(C3CCCC3)C(CCO)C2)cc1 (stereo not drawn)	i	-9.5*	i	i	i	nt	nt	nt	nt	63%*	nt	TRPC4 sel inh 2=i;TRPC4 spec=2.2%*;HEK293 MPD ctr 2-1=6.0%*;HEK293 MPD ctr-1=4.6%*
Cc1ccc(Cn2c(=N)n(CC(O)c3ccco3)c3ccccc32)cc1 (stereo not drawn)	i	-5.6*	i	i	-8*	178%*	i	33%*	88%*	54%*	nt
